Source: ChEMBL document CHEMBL4043246, “Discovery of novel [1,2,4]triazolo[4,3-a]quinoxaline aminophenyl derivatives as BET inhibitors for cancer treatment” (Bioorg Med Chem Lett, 2017)

Legend:
[1] = Antiproliferative activity against human TY82 cells; assay type: functional, cell-based
[2] = Stability in rat liver microsomes assessed as parent compound remaining after 30 mins; assay type: ADME, microsome; settings: read-out: Stability
Outline: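 Incubated in vitro with mouse, rat or human liver microsomes for 30 minutes. Result expressed as percent of parent compound remaining.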

[3] = target: T1, Bromodomain-containing protein 4 (Homo sapiens, UniProt O60885); assay: Inhibition of BRD4 in human TY82 cells assessed as decrease in c-MYC expression level after 24 hrs by Western blot analysis; assay type: cell-based
Outline: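 Ty-82 cells at 70% confluency were treated with varying compound concentrations for 24 h. Samples were run on 12% SDS-PAGE and transferred to nitrocellulose. Membranes were blocked in PBS/1% BSA/0.1% Tween 20 for 1 h, probed with c-MYC antibodies, and detected by chemiluminescence.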

[4] = Cell cycle arrest in human TY82 cells assessed as accumulation at sub-G1 phase at 1 uM after 24 hrs by DAPI staining based assay (reference value: 6%); assay type: functional
[5] = Cell cycle arrest in human TY82 cells assessed as accumulation at G1 phase at 1 uM after 24 hrs by DAPI staining based assay (reference value: 73%); assay type: functional
[6] = Cell cycle arrest in human TY82 cells assessed as accumulation at G2/M phase at 1 uM after 24 hrs by DAPI staining based assay (reference value: 9%); assay type: functional
[7] = Cell cycle arrest in human TY82 cells assessed as accumulation at S phase at 3 uM after 24 hrs by DAPI staining based assay (reference value: 11%); assay type: functional
[8] = Cell cycle arrest in human TY82 cells assessed as accumulation at G2/M phase at 3 uM after 24 hrs by DAPI staining based assay (reference value: 9%); assay type: functional
[9] = Cell cycle arrest in human TY82 cells assessed as accumulation at sub-G1 phase at 10 uM after 24 hrs by DAPI staining based assay (reference value: 6%); assay type: functional
[10] = Cell cycle arrest in human TY82 cells assessed as accumulation at G1 phase at 10 uM after 24 hrs by DAPI staining based assay (reference value: 73%); assay type: functional
[11] = Cell cycle arrest in human TY82 cells assessed as accumulation at S phase at 10 uM after 24 hrs by DAPI staining based assay (reference value: 11%); assay type: functional
[12] = Cell cycle arrest in human TY82 cells assessed as accumulation at G2/M phase at 10 uM after 24 hrs by DAPI staining based assay (reference value: 9%); assay type: functional
[13] = target: T1, Bromodomain-containing protein 4; assay: Binding affinity to BRD4 BD1 (unknown origin)
[14] = target: T1, Bromodomain-containing protein 4; assay: Binding affinity to BRD4 BD2 (unknown origin)
[15] = target: Bromodomain-containing protein 2 (Homo sapiens) (UniProt P25440); assay: Inhibition of human partial length BRD2 BD2 (E348 to D455 residues) expressed in bacterial expression system assessed as residual activity at 500 nM relative to control by BROMOscan assay
[16] = target: ATPase family AAA domain-containing protein 2 (Homo sapiens) (UniProt Q6PL18); assay: Inhibition of human partial length ATAD2A (Q981 to R1108 residues) expressed in bacterial expression system assessed as residual activity at 500 nM relative to control by BROMOscan assay
[17] = target: Bromodomain adjacent to zinc finger domain protein 2B (Homo sapiens) (UniProt Q9UIF8); assay: Inhibition of human partial length BAZ2B (S2054 to S2168 residues) expressed in bacterial expression system assessed as residual activity at 500 nM relative to control by BROMOscan assay
[18] = target: Bromodomain-containing protein 3 (Homo sapiens) (UniProt Q15059); assay: Inhibition of human partial length BRD3 BD1 (P24 to E144 residues) expressed in bacterial expression system assessed as residual activity at 500 nM relative to control by BROMOscan assay
[19] = target: Bromodomain testis-specific protein (Homo sapiens) (UniProt Q58F21); assay: Inhibition of human partial length BRDT BD1 (N21 to E137 residues) expressed in bacterial expression system assessed as residual activity at 500 nM relative to control by BROMOscan assay
[20] = target: Chromatin remodeling regulator CECR2 (Homo sapiens) (UniProt Q9BXF3); assay: Inhibition of human partial length CECR2 (P423 to D543 residues) expressed in bacterial expression system assessed as residual activity at 500 nM relative to control by BROMOscan assay
[21] = target: Histone acetyltransferase p300 (Homo sapiens) (UniProt Q09472); assay: Inhibition of human partial length EP300 (A1040 to G1161 residues) expressed in bacterial expression system assessed as residual activity at 500 nM relative to control by BROMOscan assay
[22] = target: Protein polybromo-1 (Homo sapiens) (UniProt Q86U86); assay: Inhibition of human partial length PBRM1 BD5 (S645 to D766 residues) expressed in bacterial expression system assessed as residual activity at 500 nM relative to control by BROMOscan assay
[23] = target: Histone acetyltransferase KAT2B (Homo sapiens) (UniProt Q92831); assay: Inhibition of human partial length PCAF (G715 to D831 residues) expressed in bacterial expression system assessed as residual activity at 500 nM relative to control by BROMOscan assay
[24] = target: SWI/SNF-related matrix-associated actin-dependent regulator of chromatin subfamily A member 4 (Homo sapiens) (UniProt P51532); assay: Inhibition of human partial length SMARCA4 (A1448 to S1575 residues) expressed in bacterial expression system assessed as residual activity at 500 nM relative to control by BROMOscan assay
[25] = target: Transcription initiation factor TFIID subunit 1 (Homo sapiens) (UniProt P21675); assay: Inhibition of human partial length TAF1 BD2 (D1521 to D1656 residues) expressed in bacterial expression system assessed as residual activity at 500 nM relative to control by BROMOscan assay
[26] = target: Transcription initiation factor TFIID subunit 1-like (Homo sapiens) (UniProt Q8IZX4); assay: Inhibition of human partial length TAF1L BD2 (Q1523 to D1654 residues) expressed in bacterial expression system assessed as residual activity at 500 nM relative to control by BROMOscan assay
[27] = target: Bromodomain and WD repeat-containing protein 1 (Homo sapiens) (UniProt Q9NSI6); assay: Inhibition of human partial length WDR9 BD2 (A1310 to E1430 residues) expressed in bacterial expression system assessed as residual activity at 500 nM relative to control by BROMOscan assay
[28] = system: Rattus norvegicus; assay: Cmax in rat at 20 mg/kg, po; assay type: ADME, organism-based; parameters: dose 20 mg/kg, route oral; settings: in vivo
Outline: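 Peak plasma level after single oral dosing in rat at 5 or 20 mg/kg. Cmax is given in mg/mL as printed, with Tmax in hours.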

[29] = system: Rattus norvegicus; assay: Half life in rat at 20 mg/kg, po; assay type: ADME, organism-based; settings: in vivo
Outline: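 Rat pharmacokinetics with single intravenous (2 mg/kg) or oral (5 or 20 mg/kg) dosing. Terminal half-life is reported in hours.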

Bromodomain and WD repeat-containing protein 1 (Homo sapiens), sequence (Q9NSI6 whole entry, the tested form may be a part): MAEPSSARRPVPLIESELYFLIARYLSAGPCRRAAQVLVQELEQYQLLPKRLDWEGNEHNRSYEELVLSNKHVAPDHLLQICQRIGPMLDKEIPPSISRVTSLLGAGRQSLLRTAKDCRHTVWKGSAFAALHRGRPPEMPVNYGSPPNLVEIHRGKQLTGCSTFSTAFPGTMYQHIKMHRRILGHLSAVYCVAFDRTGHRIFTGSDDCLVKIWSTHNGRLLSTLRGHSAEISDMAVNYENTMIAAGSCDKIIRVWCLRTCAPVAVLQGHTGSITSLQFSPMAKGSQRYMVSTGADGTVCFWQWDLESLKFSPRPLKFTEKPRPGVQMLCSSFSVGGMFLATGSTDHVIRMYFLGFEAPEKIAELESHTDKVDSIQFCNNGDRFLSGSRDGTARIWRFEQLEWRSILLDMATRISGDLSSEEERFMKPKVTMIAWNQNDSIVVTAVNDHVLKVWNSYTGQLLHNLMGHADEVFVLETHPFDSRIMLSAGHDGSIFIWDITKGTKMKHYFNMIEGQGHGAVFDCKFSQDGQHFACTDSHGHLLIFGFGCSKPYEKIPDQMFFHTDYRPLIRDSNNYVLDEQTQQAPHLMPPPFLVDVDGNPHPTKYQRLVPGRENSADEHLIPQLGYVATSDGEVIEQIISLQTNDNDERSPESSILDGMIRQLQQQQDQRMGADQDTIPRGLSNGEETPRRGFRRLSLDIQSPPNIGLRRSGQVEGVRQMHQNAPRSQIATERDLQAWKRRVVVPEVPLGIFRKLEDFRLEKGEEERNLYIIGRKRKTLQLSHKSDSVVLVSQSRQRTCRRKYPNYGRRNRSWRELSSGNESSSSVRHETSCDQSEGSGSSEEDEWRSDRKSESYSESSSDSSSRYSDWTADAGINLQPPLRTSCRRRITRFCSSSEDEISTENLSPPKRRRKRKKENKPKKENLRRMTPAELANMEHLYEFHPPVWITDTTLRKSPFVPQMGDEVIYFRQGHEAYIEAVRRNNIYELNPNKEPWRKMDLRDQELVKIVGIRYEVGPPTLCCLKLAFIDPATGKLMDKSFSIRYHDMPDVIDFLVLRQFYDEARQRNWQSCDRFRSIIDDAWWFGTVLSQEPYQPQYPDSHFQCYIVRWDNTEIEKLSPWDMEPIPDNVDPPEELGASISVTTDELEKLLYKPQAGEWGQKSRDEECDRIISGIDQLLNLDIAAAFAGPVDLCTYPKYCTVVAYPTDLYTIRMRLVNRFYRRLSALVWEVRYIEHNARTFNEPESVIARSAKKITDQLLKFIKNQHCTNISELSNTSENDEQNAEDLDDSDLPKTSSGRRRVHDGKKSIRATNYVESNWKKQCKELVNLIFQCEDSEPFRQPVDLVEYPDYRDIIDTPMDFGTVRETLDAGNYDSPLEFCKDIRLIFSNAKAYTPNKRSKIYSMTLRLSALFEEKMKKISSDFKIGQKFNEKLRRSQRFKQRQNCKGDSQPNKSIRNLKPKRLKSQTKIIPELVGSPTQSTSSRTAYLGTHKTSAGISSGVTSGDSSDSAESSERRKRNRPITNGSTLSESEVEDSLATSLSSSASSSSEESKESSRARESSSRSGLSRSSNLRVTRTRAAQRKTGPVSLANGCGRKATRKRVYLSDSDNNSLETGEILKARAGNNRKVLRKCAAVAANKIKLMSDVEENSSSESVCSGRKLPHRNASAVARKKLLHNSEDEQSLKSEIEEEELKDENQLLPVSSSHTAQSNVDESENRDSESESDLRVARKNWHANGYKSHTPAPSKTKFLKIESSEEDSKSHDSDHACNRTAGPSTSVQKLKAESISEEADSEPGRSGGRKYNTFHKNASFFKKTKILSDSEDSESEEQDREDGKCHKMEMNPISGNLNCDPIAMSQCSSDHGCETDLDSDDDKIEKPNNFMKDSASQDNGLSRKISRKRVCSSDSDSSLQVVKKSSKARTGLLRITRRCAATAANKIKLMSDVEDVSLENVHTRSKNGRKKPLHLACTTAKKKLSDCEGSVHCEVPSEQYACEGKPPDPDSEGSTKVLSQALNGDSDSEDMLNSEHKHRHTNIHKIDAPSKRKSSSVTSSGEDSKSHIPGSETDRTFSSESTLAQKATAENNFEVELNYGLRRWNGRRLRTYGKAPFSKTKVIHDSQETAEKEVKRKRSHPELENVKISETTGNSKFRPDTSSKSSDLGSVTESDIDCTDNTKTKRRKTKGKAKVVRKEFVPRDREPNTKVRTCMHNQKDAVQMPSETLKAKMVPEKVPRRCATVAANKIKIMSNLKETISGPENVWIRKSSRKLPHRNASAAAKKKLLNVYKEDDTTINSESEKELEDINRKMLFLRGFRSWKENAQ
SWI/SNF-related matrix-associated actin-dependent regulator of chromatin subfamily A member 4 (Homo sapiens), sequence (P51532 whole entry, the tested form may be a part): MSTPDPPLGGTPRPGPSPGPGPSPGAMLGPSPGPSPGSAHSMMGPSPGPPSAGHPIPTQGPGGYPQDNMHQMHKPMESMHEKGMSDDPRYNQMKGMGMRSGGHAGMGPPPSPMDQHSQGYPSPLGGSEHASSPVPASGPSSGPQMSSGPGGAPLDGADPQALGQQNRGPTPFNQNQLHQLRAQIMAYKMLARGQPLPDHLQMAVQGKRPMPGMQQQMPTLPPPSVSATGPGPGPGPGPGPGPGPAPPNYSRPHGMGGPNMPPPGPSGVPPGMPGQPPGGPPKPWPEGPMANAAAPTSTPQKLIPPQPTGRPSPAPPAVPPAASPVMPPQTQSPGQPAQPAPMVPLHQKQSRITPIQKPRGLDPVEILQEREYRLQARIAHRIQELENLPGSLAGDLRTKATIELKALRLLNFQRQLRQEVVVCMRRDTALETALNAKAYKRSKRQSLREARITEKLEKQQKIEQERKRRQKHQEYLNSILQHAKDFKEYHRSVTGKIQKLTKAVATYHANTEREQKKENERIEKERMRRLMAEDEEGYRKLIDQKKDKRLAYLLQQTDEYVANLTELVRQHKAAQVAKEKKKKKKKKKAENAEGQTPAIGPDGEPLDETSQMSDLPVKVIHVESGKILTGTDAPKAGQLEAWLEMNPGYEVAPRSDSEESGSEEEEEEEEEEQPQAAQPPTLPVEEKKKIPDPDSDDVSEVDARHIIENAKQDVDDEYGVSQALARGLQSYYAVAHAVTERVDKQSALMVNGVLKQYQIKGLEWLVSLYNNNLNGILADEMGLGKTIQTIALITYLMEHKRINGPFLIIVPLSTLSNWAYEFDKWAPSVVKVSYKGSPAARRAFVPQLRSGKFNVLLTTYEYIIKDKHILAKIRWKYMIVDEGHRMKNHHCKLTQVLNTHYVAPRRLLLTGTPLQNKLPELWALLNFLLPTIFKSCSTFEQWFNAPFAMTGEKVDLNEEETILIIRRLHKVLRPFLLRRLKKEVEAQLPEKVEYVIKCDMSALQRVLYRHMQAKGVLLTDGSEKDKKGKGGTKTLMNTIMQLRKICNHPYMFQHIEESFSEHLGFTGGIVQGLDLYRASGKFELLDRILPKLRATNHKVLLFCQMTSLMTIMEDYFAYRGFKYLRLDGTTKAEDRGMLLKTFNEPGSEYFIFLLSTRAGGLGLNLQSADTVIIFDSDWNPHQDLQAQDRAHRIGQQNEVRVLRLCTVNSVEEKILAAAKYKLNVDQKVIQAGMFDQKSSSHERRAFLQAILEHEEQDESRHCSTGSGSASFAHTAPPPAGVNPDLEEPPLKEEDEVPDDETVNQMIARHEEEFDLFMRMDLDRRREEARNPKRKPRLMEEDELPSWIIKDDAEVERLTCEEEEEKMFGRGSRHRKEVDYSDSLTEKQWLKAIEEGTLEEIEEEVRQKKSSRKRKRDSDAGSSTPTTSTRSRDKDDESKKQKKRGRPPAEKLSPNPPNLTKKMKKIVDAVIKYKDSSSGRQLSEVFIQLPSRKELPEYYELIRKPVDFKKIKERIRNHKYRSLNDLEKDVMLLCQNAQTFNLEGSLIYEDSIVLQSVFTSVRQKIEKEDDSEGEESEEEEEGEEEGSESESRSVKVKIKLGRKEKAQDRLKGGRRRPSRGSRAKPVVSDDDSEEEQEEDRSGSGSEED
Histone acetyltransferase KAT2B (Homo sapiens), sequence (Q92831 whole entry, looked up, the tested form may be a part): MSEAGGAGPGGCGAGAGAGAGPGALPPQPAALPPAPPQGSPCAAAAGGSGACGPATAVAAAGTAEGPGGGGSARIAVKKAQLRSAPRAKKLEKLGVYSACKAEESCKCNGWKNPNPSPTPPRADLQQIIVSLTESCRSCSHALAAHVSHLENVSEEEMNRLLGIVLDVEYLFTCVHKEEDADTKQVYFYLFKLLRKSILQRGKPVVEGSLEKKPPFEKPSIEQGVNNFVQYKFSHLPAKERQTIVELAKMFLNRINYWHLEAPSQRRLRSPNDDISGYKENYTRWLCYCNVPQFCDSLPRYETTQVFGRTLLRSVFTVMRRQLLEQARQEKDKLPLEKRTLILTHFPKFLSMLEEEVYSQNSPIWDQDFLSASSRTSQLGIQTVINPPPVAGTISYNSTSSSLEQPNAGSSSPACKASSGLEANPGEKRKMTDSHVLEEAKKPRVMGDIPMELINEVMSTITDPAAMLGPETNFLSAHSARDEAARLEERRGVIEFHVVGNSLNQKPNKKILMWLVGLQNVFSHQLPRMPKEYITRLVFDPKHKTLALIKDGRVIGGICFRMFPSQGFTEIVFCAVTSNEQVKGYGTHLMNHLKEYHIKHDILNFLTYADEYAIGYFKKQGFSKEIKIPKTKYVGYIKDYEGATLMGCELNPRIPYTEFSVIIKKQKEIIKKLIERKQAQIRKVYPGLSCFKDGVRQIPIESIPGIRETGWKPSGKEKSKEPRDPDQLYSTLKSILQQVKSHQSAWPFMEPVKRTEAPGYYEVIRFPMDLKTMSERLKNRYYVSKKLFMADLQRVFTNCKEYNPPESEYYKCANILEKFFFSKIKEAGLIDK

## Cc1nnc2c(Nc3cccc(CNC(=O)C(C)C)c3)nc3ccccc3n12
[1]
  IC50: 2500 nM
[2]
  remaining at 0.5 h: 5%
[3]
  inhibition: Dose-dependent effect
[4]
  Activity: 5%
[5]
  Activity: 81%
[6]
  Activity: 8%
[7]
  Activity: 2%
[8]
  Activity: 4%
[9]
  Activity: 5%
[10]
  Activity: 88%
[11]
  Activity: 2%
[12]
  Activity: 4%
[13]
  Kd: 27 nM
[14]
  Kd: 9 nM
[15]
  Activity: 19%
[16]
  Activity: 100%
[17]
  Activity: 93%
[18]
  Activity: 11%
[19]
  Activity: 19%
[20]
  Activity: 88%
[21]
  Activity: 89%
[22]
  Activity: 84%
[23]
  Activity: 91%
[24]
  Activity: 100%
[25]
  Activity: 36%
[26]
  Activity: 83%
[27]
  Activity: 100%
[28]
  Cmax: 4600 ng/mL
[29]
  t1/2: 3 h
